Measured values from ChEMBL document CHEMBL2062483, “Design of Bcl-2 and Bcl-xL inhibitors with subnanomolar binding affinities based upon a new scaffold” (J Med Chem, 2012).
Active and inactive are the calls of the source. The rule behind the calls is not given here.

Tests used:
[1] = target: Apoptosis regulator Bcl-2 (Homo sapiens, UniProt P10415); assay: Binding affinity to N-terminus 6X His-tagged human Bcl2 expressed in Escherichia coli BL21 (DE3) cells after 2 hrs by fluorescence polarization assay
How it was run: (§1)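 Competitive FP binding: serially diluted inhibitor in DMSO added to preincubated protein/fluorescent probe complex, 2 h at room temperature with gentle shaking. Final protein/probe: Bcl-2 1.5 nM/1 nM; Bcl-xL 10 nM/2 nM; Mcl-1 20 nM/2 nM. IC50 from nonlinear regression; Ki calculated from IC50, probe Kd and protein/probe concentrations.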

[2] = target: Bcl-2-like protein 1 (Homo sapiens, UniProt Q07817); assay: Binding affinity to N-terminus 8X His-tagged human Bcl-xL expressed in Escherichia coli BL21 (DE3) cells after 2 hrs by fluorescence polarization assay; how it was run: as §1
[3] = target: Induced myeloid leukemia cell differentiation protein Mcl-1 (Homo sapiens, UniProt Q07820); assay: Binding affinity to N-terminus 8X His-tagged human Mcl1 expressed in Escherichia coli BL21 (DE3) cells after 2 hrs by fluorescence polarization assay; how it was run: as §1
[4] = Growth inhibition of human NCI-H146 cells after 4 days by WST8 assay; format: functional, cell-based; conditions: NCI-H146, 96 h
[5] = system: NCI-H1417; assay: Growth inhibition of human NCI-H1417 cells after 4 days by WST8 assay; format: functional, cell-based; conditions: NCI-H1417, 96 h
[6] = system: NCI-H146; assay: Cytotoxicity against human NCI-H146 cells assessed as cell death after 24 hrs by trypan blue assay; format: functional, cell-based
How it was run: (§2)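 H146 cells exposed to compound for 24 h, then harvested and stained with trypan blue. Cells staining blue or looking morphologically unhealthy were scored dead; at least 100 cells counted per sample.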

[7] = system: NCI-H146; assay: Induction of apoptosis in human NCI-H146 cells assessed as PARP cleavage at 100 nM after 24 hrs by Western blot analysis; format: functional, cell-based
How it was run: (§3)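 H146 cells treated 24 h, lysed on ice 20 min in RIPA buffer (1% NP40, 0.5% Na-deoxycholate, 0.1% SDS in PBS) with 1 μmol/L PMSF and protease inhibitors. Lysates cleared, protein quantified, run on 4–20% SDS-PAGE, blotted to PVDF, blocked in 5% milk. Rabbit anti-PARP and anti-caspase-3, GAPDH loading control; HRP secondary with chemiluminescent detection.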

[8] = system: NCI-H146; assay: Induction of apoptosis in human NCI-H146 cells assessed as caspase 3 cleavage at 100 nM after 24 hrs by Western blot analysis; format: functional, cell-based; how it was run: as §3
[9] = system: NCI-H146; assay: Cytotoxicity against human NCI-H146 cells assessed as cell death at 30 to 100 nM after 24 hrs by trypan blue assay; format: functional, cell-based; how it was run: as §2
[10] = Cytotoxicity against human NCI-H146 cells assessed as cell death at 300 nM after 24 hrs by trypan blue assay; format: functional
How it was run: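 H146 human small cell lung cancer line, grown in RPMI-1640 with 10% FBS, exposed to compound for 24 h. Cells then harvested and stained with trypan blue. Blue-stained or morphologically unhealthy cells counted as dead, with at least 100 cells scored per sample.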

Chain of Apoptosis regulator Bcl-2 (P10415 whole entry): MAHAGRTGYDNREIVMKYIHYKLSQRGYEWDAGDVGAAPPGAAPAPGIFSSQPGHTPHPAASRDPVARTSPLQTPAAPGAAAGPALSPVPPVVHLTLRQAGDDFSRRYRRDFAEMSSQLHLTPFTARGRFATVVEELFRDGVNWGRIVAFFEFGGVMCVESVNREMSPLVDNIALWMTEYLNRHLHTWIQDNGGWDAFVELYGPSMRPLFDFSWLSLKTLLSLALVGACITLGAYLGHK
Chain of Bcl-2-like protein 1 (Q07817 whole entry): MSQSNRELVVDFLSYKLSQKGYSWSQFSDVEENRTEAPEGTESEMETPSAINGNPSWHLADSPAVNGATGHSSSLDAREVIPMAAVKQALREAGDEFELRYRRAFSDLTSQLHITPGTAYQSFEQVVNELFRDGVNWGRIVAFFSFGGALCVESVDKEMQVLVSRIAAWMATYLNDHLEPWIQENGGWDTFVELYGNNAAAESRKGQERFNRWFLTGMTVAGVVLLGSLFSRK
Chain of Induced myeloid leukemia cell differentiation protein Mcl-1 (Q07820 whole entry): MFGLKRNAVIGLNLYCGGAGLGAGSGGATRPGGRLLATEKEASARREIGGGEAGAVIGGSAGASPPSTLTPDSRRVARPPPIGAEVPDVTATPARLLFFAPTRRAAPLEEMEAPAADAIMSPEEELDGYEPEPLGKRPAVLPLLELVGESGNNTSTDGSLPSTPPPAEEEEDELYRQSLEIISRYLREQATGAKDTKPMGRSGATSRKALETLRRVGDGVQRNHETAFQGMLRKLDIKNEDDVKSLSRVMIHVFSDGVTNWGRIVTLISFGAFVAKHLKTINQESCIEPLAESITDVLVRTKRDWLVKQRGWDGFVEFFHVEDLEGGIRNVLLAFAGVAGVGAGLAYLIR

| Structure (SMILES) | IC50 [1] [nM] | Ki [1] [nM] | IC50 [2] [nM] | Ki [2] [nM] | IC50 [3] [nM] | IC50 [4] [nM] | IC50 [5] [nM] | Activity [6] | Activity [7] | Activity [8] | Activity [9] | Activity [10] [%] |
| --- | --- | --- | --- | --- | --- | --- | --- | --- | --- | --- | --- | --- |
| CNC(=O)c1c(-c2cccc(N3CCN(c4ccc(NS(=O)(=O)c5ccc(N[C@H](CCN(C)C)CSc6ccccc6)c([N+](=O)[O-])c5)cc4)CC3)c2)c(-c2ccc(Cl)cc2)cn1C | 5.3 | 1.2 | 6.3 | < 1 | > 2000 | 400 | 650 |  |  |  |  |  |
| CN(C)CC[C@H](CSc1ccccc1)Nc1ccc(S(=O)(=O)Nc2ccccc2)cc1[N+](=O)[O-] | > 100000 |  | 547000 | 166000 | > 100000 | > 10000 | > 10000 |  |  |  |  |  |
| CN(C)CC[C@H](CSc1ccccc1)Nc1ccc(S(=O)(=O)Nc2ccc(N3CCN(c4cccc(-c5c(-c6ccc(Cl)cc6)cn(C)c5C(=O)O)c4)CC3)cc2)cc1[N+](=O)[O-] | 1.7 | < 0.6 | 3.6 | < 1 | > 2000 | 340 | 552 | Dose-dependent effect | Active | Active |  |  |
| CN(C)CC[C@H](CSc1ccccc1)Nc1ccc(S(=O)(=O)Nc2ccc(N3CCNCC3)cc2)cc1[N+](=O)[O-] |  |  |  |  | > 100000 | > 10000 | > 10000 |  |  |  |  |  |
| CN1CCN(CCCNC(=O)c2c(-c3ccccc3)c(-c3ccc(Cl)cc3)cn2CC[C@H](O)CO)CC1 | 213000 | 78000 | 453000 |  | > 100000 | > 10000 | > 10000 |  |  |  |  |  |
| CN(C)CC[C@H](CSc1ccccc1)Nc1ccc(S(N)(=O)=O)cc1[N+](=O)[O-] | > 100000 |  | 238000 | 75000 | > 100000 | > 10000 | > 10000 |  |  |  |  |  |
| CN(C)CC[C@H](CSc1ccccc1)Nc1ccc(S(=O)(=O)Nc2ccc(N3CCN(Cc4ccccc4-c4ccc(Cl)cc4)CC3)cc2)cc1[N+](=O)[O-] | 85.3 | 21.8 | 88.3 | 24.7 | > 10000 | > 10000 | > 10000 |  |  |  |  |  |
| CCc1c(-c2ccc(Cl)cc2)c(-c2cccc(N3CCN(c4ccc(NS(=O)(=O)c5ccc(N[C@H](CCN(C)C)CSc6ccccc6)c([N+](=O)[O-])c5)cc4)CC3)c2)c(C(=O)O)n1C |  |  | 7.5 | < 1 | > 2000 |  |  | Dose-dependent effect | Active | Active | Active | >70 |
| CN(C)CC[C@H](CSc1ccccc1)Nc1ccc(S(=O)(=O)NC(=O)c2ccc(N3CCN(Cc4ccccc4-c4ccc(Cl)cc4)CC3)cc2)cc1[N+](=O)[O-] [ABT 737] |  |  |  |  |  | 97 | 130 |  |  |  |  |  |
| CN(C)CC[C@H](CSc1ccccc1)Nc1ccc(S(=O)(=O)Nc2ccc(N3CCN(c4cccc(-c5c(-c6ccc(Cl)cc6)cn(C)c5C(=O)NCCCN5CCN(C)CC5)c4)CC3)cc2)cc1[N+](=O)[O-] | 0.6 | < 0.6 | 4.9 | < 1 | > 10000 | 430 | 650 |  |  |  |  |  |
| CN(C)CC[C@H](CSc1ccccc1)Nc1ccc(S(=O)(=O)Nc2ccc(C#Cc3cccc(-c4c(-c5ccc(Cl)cc5)cn(CC[C@H](O)CO)c4C(=O)NCCCN4CCN(C)CC4)c3)cc2)cc1[N+](=O)[O-] | 6.6 | 1.5 | 12.6 | 1.7 | > 10000 | > 10000 | > 10000 |  |  |  |  |  |
| CN(C)CC[C@H](CSc1ccccc1)Nc1ccc(S(=O)(=O)Nc2ccc(N3CCN(c4ccc(-c5c(-c6ccc(Cl)cc6)cn(CC[C@H](O)CO)c5C(=O)NCCCN5CCN(C)CC5)cc4)CC3)cc2)cc1[N+](=O)[O-] | 33.9 | 8.5 | 7.6 | < 1 | > 10000 | 2500 | 3300 |  |  |  |  |  |
| CN(C)CC[C@H](CSc1ccccc1)Nc1ccc(S(=O)(=O)Nc2ccc(N3CCN(c4cccc(-c5cn(C)cc5-c5ccc(Cl)cc5)c4)CC3)cc2)cc1[N+](=O)[O-] | 82.6 | 21.1 | 34.4 | 8.3 | > 2000 | > 10000 | > 10000 |  |  |  |  |  |
| CN(C)CC[C@H](CSc1ccccc1)Nc1ccc(S(=O)(=O)Nc2ccc(N3CCN(c4cccc(-c5c(-c6ccc(Cl)cc6)cn(CC[C@H](O)CO)c5C(=O)NCCCN5CCN(C)CC5)c4)CC3)cc2)cc1[N+](=O)[O-] | 1.3 | < 0.6 | 6.2 | < 1 | > 10000 | 2000 | 1800 |  |  |  |  |  |
| CN(C)CC[C@H](CSc1ccccc1)Nc1ccc(S(=O)(=O)NC(=O)c2ccc(C#Cc3cccc(-c4c(-c5ccc(Cl)cc5)cn(CC[C@H](O)CO)c4C(=O)NCCCN4CCN(C)CC4)c3)cc2)cc1[N+](=O)[O-] | 1.9 |  | 5.7 | < 1 | > 10000 | > 10000 | > 10000 |  |  |  |  |  |
| CN(C)CC[C@H](CSc1ccccc1)Nc1ccc(S(=O)(=O)NC(=O)c2ccc(N3CCN(c4cccc(-c5c(-c6ccc(Cl)cc6)cn(CC[C@H](O)CO)c5C(=O)NCCCN5CCN(C)CC5)c4)CC3)cc2)cc1[N+](=O)[O-] | 8.7 | 2 | 6.1 | < 1 | > 10000 | > 10000 | > 10000 |  |  |  |  |  |
| CCOC(=O)c1c(-c2cccc(N3CCN(c4ccc(NS(=O)(=O)c5ccc(N[C@H](CCN(C)C)CSc6ccccc6)c([N+](=O)[O-])c5)cc4)CC3)c2)c(-c2ccc(Cl)cc2)cn1C | 45.8 | 11.6 | 12.6 | 1.7 | > 2000 | 4900 | 7300 |  |  |  |  |  |
| CN(C)CC[C@H](CSc1ccccc1)Nc1ccc(S(=O)(=O)Nc2ccc(NCCNc3cccc(-c4c(-c5ccc(Cl)cc5)cn(CC[C@H](O)CO)c4C(=O)NCCCN4CCN(C)CC4)c3)cc2)cc1[N+](=O)[O-] | 60.6 | 15.4 | 44.1 | 11.3 | > 10000 | > 10000 | > 10000 |  |  |  |  |  |
| CN(C)CC[C@H](CSc1ccccc1)Nc1ccc(S(=O)(=O)Nc2ccc(-c3cn(-c4cccc(-c5c(-c6ccc(Cl)cc6)cn(CC[C@H](O)CO)c5C(=O)NCCCN5CCN(C)CC5)c4)nn3)cc2)cc1[N+](=O)[O-] | 1.4 | < 0.6 | 4.8 | < 1 | > 10000 | > 10000 | > 10000 |  |  |  |  |  |
